The source of these data is ChEMBL document CHEMBL2046441, “Synthesis and SAR of 4-aminocyclopentapyrrolidines as N-type Ca²⁺ channel blockers with analgesic activity” (Bioorg Med Chem, 2012).

Where only a bound is given, the exact number is not on record here.

Data set [1] concerns Rattus norvegicus. The experiment in a line: Cardiovascular toxicity in anesthetized Sprague-Dawley rat assessed as changes in mean arterial pressure at 10 mg/kg, iv by hemodynamic function study. The class given is organism-based, Artery. Also on record: dose 10 mg/kg, route intravenous. As to conditions: in vivo.
The subject of data set [2] is Rattus norvegicus. The experiment in a line: Cardiovascular toxicity in anesthetized Sprague-Dawley rat assessed as changes in dp/dt rate at 10 mg/kg, iv by hemodynamic function study. The note with it: in vivo. Also on record: dose 10 mg/kg, route intravenous. The class given is organism-based.
Data set [3] can be described thus: Stability in human liver microsomes assessed as compound remaining measured after 30 mins. As to conditions: read-out: Stability. The class given is ADME, Microsome. Put shortly: (§1)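 Compound is incubated with human or rat liver microsomes, and percent parent remaining is measured after 30 min.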
Background: Liver microsomes are vesicles of endoplasmic reticulum, rich in cytochrome P450 enzymes.

The subject of data set [4] is Rattus norvegicus. The data set can be described thus: Neurotoxicity in Sprague-Dawley rat assessed as induction of rotarod performance deficit at 3 to 30 mg/kg, ip and measured once animals were placed back on rotarod apparatus for 3 consecutive testing trials 30 mins following compound dosing. The class given is toxicity, organism-based. Set-up: dose 3-30 mg/kg, route intraperitoneal. The note with it: in vivo, 0.5 h. Put shortly:
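Male rats first receive three training sessions on an accelerating rod, 0–20 rpm over 60 s. Dosing is 3, 10, 30 mg/kg ip in 10% DMSO/PEG400, n = 6 per group. There are 3 consecutive trials at 30 min post-dose, recording fall latency with a 60 s cut-off.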
(Falling from the rotarod earlier than controls is read as motor impairment.)

Data set [5] in a line: Protein binding in plasma. The note with it: read-out: PPB. Type of data set: ADME, cell-free.
Data set [6] is described as follows: Stability in rat liver microsomes assessed as compound remaining measured after 30 mins. Type of data set: ADME, Microsome. The note with it: read-out: Stability. Put shortly: as §1
The nature of data set [7]: Bioavailability in ip dosed Sprague-Dawley rat. The note with it: in vivo. Type of data set: ADME, organism-based.
Data set [8] deals with Rattus norvegicus. The data set can be described thus: Analgesic activity in ip dosed Sprague-Dawley rat osteoarthritis pain model assessed as increase in maximum compressive grip force dosed 30 mins before grip force assessment. The class given is functional, organism-based. Put shortly:
(§2)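 Male Sprague-Dawley rats (200–350 g) were tested at least 21 days after MIA injection. Dosing was 3, 10 or 30 mg/kg ip in 10% DMSO/PEG 400, 30 min before testing; n = 12 per group. Hindlimb grip force was measured twice ~2 min apart to get CFmax, normalised to body weight. Vehicle group set as 0%, age-matched naive group as 100%.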

For data set [9], the system named is Rattus norvegicus. The experiment in a line: Analgesic activity in Sprague-Dawley rat persistent pain model assessed as inhibition of flinching behavior at 30 mg/kg, ip dosed 30 mins before formalin challenge measured for 20 mins following formalin challenge. The class given is functional. The note with it: route intraperitoneal. A digest of the protocol:
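Male Sprague-Dawley rats (200–350 g) were dosed ip in 10% DMSO/PEG 400 (3, 10, 30 mg/kg; n = 6) 30 min before formalin. They then received 50 µl of 5% formalin s.c. into the dorsal right hind paw. Flinches of the injected paw were counted 30–50 min after injection (phase II), sampling one 60 s period per 5 min interval.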

Data set [10] is described as follows: Inhibition of Voltage-dependent N-type calcium channel in human IMR32 cells by FLIPR based Ca(2+) flux assay. The class given is cell-based, IMR-32. A digest of the protocol:
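IMR32 cells were plated at 120,000/well and grown 48 h at 37 °C, 5% CO₂. Cells were loaded with Calcium 4 dye in HBSS/1 mM HEPES pH 7.4 for 1.5 h at room temperature, with antagonists present for 1 h of loading.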

The target in data set [11] is Voltage-gated L-type calcium channel (Rattus norvegicus, UniProt P22002+Q02485+P27732). The experiment in a line: Inhibition of L-type calcium channel in Sprague-Dawley rat aorta assessed as relaxation of Kcl-induced tissue contraction by aortic ring relaxation assay. Type of data set: tissue-based.
Data set [12] can be described thus: Aqueous solubility of the compound. The class given is physicochemical. The note with it: buffer.
Data set [13] deals with Rattus norvegicus. The experiment in a line: Analgesic activity in Sprague-Dawley rat acute inflammatory pain model assessed as inhibition of carrageenan-induced thermal hypersensitivity of paw withdrawal latency at 30 mg/kg, ip dosed 30 mins before thermal hypersensitivity assessment. The class given is functional. As to conditions: route intraperitoneal. A digest of the protocol: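 Male Sprague-Dawley rats (200–350 g) received 3, 10 or 30 mg/kg ip in 10% DMSO/PEG 400, n = 6. Dosing was 30 min before testing, and testing was 2 h after intraplantar carrageenan in the right hind paw. Hargreaves radiant heat on 30 °C glass, 4.50 amp, 20.48 s cutoff; each paw tested 3 times ~5 min apart. PWL is the mean of the two shortest latencies.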

Data set [14] concerns Rattus norvegicus. The data set can be described thus: Analgesic activity in Sprague-Dawley rat persistent pain model assessed as inhibition of flinching behavior at 10 mg/kg, ip dosed 30 mins before formalin challenge measured for 20 mins following formalin challenge.
Data set [15] is described as follows: Therapeutic index, ratio of cardiovascular effect in Sprague-Dawley rat at 10 mg/kg, iv to EC50 for analgesic activity in ip dosed Sprague-Dawley rat osteoarthritis pain model. The class given is organism-based. As to conditions: in vivo, read-out: TI. Set-up: dose 10 mg/kg, route intravenous.
Data set [16] concerns Rattus norvegicus. The data set can be described thus: Analgesic activity in Sprague-Dawley rat osteoarthritis pain model assessed as increase in maximum compressive grip force at 30 mg/kg, ip dosed 30 mins before grip force assessment. The class given is functional. As to conditions: route intraperitoneal. A digest of the protocol:
as §2

Data set [17] deals with Voltage-dependent N-type calcium channel subunit alpha-1B (Rattus norvegicus, UniProt Q02294). The data set can be described thus: Inhibition of rat Cav2.2 expressed in HEK293 cells under inactivating depolarizing conditions at holding potential of -80 to -95 mV and stepped to 0 mV once every 5 seconds by whole cell patch clamp assay. Background: Patch clamp records ionic current or voltage across a cell membrane.
Chain of Voltage-dependent N-type calcium channel subunit alpha-1B (Q02294 whole entry): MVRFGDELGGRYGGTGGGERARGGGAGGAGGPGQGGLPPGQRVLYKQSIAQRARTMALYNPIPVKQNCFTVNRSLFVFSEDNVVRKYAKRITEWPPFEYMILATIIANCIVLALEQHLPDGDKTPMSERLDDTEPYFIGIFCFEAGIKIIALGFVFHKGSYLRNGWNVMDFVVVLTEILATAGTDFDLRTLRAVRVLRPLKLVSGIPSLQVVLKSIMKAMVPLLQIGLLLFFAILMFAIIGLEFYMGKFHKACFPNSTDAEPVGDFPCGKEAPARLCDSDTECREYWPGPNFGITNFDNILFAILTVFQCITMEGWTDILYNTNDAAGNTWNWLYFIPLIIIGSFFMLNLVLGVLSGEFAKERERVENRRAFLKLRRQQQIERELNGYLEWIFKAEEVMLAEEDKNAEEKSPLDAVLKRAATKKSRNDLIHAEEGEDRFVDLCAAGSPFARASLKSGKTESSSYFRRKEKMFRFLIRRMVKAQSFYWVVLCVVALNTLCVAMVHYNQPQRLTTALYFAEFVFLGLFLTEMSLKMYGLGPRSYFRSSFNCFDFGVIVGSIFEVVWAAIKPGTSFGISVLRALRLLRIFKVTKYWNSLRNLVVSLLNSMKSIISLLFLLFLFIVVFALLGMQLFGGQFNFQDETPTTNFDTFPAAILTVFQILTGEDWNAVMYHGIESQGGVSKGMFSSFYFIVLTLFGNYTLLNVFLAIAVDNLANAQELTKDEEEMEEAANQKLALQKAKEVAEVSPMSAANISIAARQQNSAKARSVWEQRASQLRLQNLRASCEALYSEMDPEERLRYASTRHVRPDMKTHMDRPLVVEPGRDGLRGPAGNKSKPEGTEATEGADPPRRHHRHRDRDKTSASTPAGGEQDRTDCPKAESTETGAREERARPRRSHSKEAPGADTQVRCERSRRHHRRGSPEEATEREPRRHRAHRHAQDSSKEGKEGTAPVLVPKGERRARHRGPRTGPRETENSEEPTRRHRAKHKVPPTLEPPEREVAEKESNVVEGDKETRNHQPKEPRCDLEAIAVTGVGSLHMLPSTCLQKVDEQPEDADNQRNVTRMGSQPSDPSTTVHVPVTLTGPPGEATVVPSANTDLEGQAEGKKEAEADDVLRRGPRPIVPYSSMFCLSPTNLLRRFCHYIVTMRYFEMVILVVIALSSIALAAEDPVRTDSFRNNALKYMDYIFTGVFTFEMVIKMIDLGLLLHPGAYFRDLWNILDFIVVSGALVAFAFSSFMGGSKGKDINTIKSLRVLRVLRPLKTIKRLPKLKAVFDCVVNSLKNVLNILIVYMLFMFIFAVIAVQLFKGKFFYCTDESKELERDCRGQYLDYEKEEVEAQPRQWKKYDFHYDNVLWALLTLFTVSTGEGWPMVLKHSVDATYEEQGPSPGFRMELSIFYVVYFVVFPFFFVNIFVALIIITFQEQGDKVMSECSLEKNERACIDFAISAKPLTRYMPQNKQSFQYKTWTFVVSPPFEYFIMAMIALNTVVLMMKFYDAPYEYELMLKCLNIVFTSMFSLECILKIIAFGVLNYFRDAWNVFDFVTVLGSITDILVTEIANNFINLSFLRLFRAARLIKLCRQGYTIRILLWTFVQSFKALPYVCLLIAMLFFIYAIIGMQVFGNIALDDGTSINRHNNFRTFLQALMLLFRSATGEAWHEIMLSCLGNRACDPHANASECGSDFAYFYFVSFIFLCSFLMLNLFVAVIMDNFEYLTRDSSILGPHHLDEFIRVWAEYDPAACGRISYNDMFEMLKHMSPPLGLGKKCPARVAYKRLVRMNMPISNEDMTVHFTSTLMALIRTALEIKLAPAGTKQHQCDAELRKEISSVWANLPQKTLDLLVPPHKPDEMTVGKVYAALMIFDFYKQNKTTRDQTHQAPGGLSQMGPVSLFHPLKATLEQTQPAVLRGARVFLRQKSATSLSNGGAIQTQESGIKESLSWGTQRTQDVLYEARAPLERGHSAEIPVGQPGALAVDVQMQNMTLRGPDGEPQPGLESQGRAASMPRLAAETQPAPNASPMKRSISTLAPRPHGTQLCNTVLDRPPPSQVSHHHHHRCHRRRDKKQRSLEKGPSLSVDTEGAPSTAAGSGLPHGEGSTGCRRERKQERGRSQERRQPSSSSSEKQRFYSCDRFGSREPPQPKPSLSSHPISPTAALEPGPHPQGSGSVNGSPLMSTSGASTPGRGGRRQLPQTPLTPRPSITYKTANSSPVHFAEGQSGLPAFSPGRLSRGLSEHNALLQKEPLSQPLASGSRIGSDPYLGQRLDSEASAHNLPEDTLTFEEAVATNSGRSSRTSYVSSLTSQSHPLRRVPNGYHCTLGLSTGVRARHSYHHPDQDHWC

In data set [18] the test system is Rattus norvegicus. The data set can be described thus: Cardiovascular toxicity in anesthetized Sprague-Dawley rat assessed as changes in heart rate at 10 mg/kg, iv by hemodynamic function study. As to conditions: in vivo. The class given is organism-based. Set-up: dose 10 mg/kg, route intravenous.

On to `O=C(N[C@H]1CC[C@H]2CN(Cc3cccc(C(F)(F)F)c3)C[C@H]21)C(C1CCCCC1)C1CCCCC1`, for which the Activity entry in data set [1], in [2], in data set [4] and in data set [18] was “Non-toxic” throughout. Moreover, the remaining at 0.5 h in data set [3] and in [6] was < 5% each time. Further, the fraction unbound in data set [5] is < 0.01. For the same compound, the bioavailability in data set [7] worked out at 41%. Also, the EC50 came to 2000 nM in [8] and 46000 nM in data set [11]. The inhibition in vivo at 30 mg/kg in [9] is 51%. The IC50 in [10] (Homo sapiens, IMR-32, read-out: pIC50 (converted)) was 468 nM; in [10] (imr-32, read-out: IC50), 460 nM; in [17], 41 nM. In addition, the “inhibition (INH)” value in data set [11] (rat) is recorded as “Dose-dependent effect”. Further, the solubility in [12] is < 3 µM. For the same compound, the maximal effect (Emax) at 30 mg/kg stood at 67% in [13] and 87% in data set [16]. The inhibition in vivo at 10 mg/kg in data set [14] came to 51%. For the same compound, the selectivity ratio in data set [15] is > 15.

The bioavailability is the share of a dose that reaches the circulation, judged against a reference dose that is usually intravenous. Higher therefore signals good availability. As a reminder, the EC50 is the concentration that produces a half-maximal response. As usually defined, the inhibition in vivo is how much of the control response was suppressed. As usually defined, the solubility is how much of the substance goes into solution per volume. Read a low solubility as little dissolved substance. One may read the Emax as the greatest response seen or fitted, relative to the assay's reference.
